Lmaj promast – inhibitors of Leishmania major promastigote growth | inhibition, % at 10 µM | AID 1063 | Leishmania major promastigotes, resazurin fluorescence viability | 200,000 tested, 9% active; in the data active = inhibition above about 50%;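 also: promastigotes grown with compound for 44 hours at 28 °C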
T cruzi repl – T. cruzi replication inhibition; T. cruzi beta-gal in NIH3T3, luminescence, 90 h; inhibition, % (no concentration beside the values); 300,000 tested, 1.4% active; AID 1885;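 active = mean inhibition across valid replicates above about 55%, limit read from the data; inconclusive = mean below that limit but half or more replicates reach it; inactive = mean below it, under half of replicates reach it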;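 also: signal also drops with host cell toxicity which is not excluded here; 0% = plate median of DMSO wells and 100% = zero luminescence signal; higher percent means less beta-gal luminescence so fewer parasites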
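Read-out: Parasite load inhibition, % | Test system: Mouse NIH/3T3 fibroblasts infected with β-gal-expressing T. cruzi Tulahuen C4 | Amount: 5,000 cells/well | Medium: DMEM, 2% fetal bovine serum | Signal: GalScreen β-gal luminescence, detergent lysis, 60 min | Timing: 3 h attach, ≥90 h co-culture | Also added: Tulahuen C4 trypomastigotes, 5000/well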
NALP3 yeast inh – blocks the NALP3 inflammasome reconstituted in yeast; Yeast reconstituted NLRP3/ASC/caspase-1, beta-gal luminescence, 24 h; 330,000 tested, 0.39% active; inhibition, % at 10 µM;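 active = inhibition of 50% or more; inactive = inhibition below 50%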;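 also: plate controls were induced DMSO wells for no effect and uninduced yeast grown without galactose for full effect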
PolyA inhibitor – yeast polyadenylation inhibition. activity score, % at 12 µM. S. cerevisiae SKY197-pL101 polyadenylation reporter, beta-gal luminescence; efflux-impaired pdr1/pdr3 knockout yeast; score 100 = 6 SD above DMSO. 300,000 tested, 0.02% active;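 active = lowest replicate activity score at least 50, where 100 means six control SD above control mean; inconclusive = lowest score under 50 but half or more replicates reach 50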;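 also: yeast exposed to compound for 9 h at 30 °C; higher score means more reporter readthrough which indicates perturbed polyadenylation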
Calb FLC – C. albicans growth modulation with fluconazole; C. albicans CaCi-2 + fluconazole, Alamar Blue growth, 48 h; growth inhibition, % (no concentration beside the values); 300,000 tested, 0.57% active;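 active = growth inhibition above about 58% in most replicates, limit read from the data, passing the limit was not always enough; inconclusive = exactly half the replicates above a set limit; inactive = most replicates below a set limit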;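 also: all wells also contain fluconazole at 8 µg/ml as a sub-toxic cotreatment; 0% = median of DMSO wells and 100% = median of geldanamycin control wells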
NALP1 inh – blocks the NALP1 inflammasome reconstituted in yeast; S. cerevisiae NALP1/ASC/caspase-1 growth, X-gal OD620, 72 h; inhibition, % at 10 µM; 280,000 tested, 0.61% active; AID 2071; in the data active = inhibition mostly above about 24%, no sharp cut-off; inactive = mostly below about 32%
Active calls of the source: *; ? = inconclusive; / = no result shown. This excerpt belongs to a sample that is enriched for hits.

SMILES | Lmaj promast | T cruzi repl | NALP3 yeast inh | PolyA inhibitor | Calb FLC | NALP1 inh
NCCc1ccc(OCc2ccccc2)c(OCc2ccccc2)c1 | / | / | 22.8 | / | / | /
O=[N+]([O-])c1cc(Cl)c(O)c(-[n+]2c(-c3ccccc3)cc(-c3ccccc3)cc2-c2ccccc2)c1 | / | 23.6 | 22.8 | -1.5 | -2.0 | 0.0
O=C(NCc1ccccc1)c1cccn(Cc2ccccc2)c1=O | / | -1.0 | 26.6 | -7.2 | -3.4 | 10.3
C[C@]12CC[C@@H](O)CC1=CCC1C2CC[C@]2(C)C(=O)[C@H](F)CC12 (stereo partly specified) | / | / | 49.8 | / | / | /
COc1ccc(CCNCc2ccccc2F)cc1 | / | 24.9 | 3.8 | 3.0 | 2.2 | 13.9
CC1(C)CN(S(=O)(=O)OCC(Cl)(Cl)Cl)C(=O)N1 | / | 13.0 | 10.8 | -7.6 | -13.7 | 7.0
c1cncc(CNC2CCCC2)c1 | -2.8 | / | 14.1 | 4.1 | -19.0 | 29.8*
COC(=O)C1=C(c2ccc(OC(F)(F)F)cc2)C[C@@H]2CC[C@H]1N2C(=O)N1CCC(C)CC1 | / | / | 13.5 | / | / | /
O=C1NC(=O)N(CCNc2ncc(C(F)(F)F)cc2Cl)C(=O)C1Cc1ccc(Cl)cc1 (stereo unspecified) | -7.8 | -21.4 | 9.4 | 16.2 | 12.2 | 2.2
CC(CCc1ccccc1)NC(C)C(O)c1ccc(O)cc1 (stereo unspecified) | 89.4* | 4.8 | 8.5 | 2.5 | / | 21.7
COc1ccc(N2CCN(C(CNC(=O)Oc3ccccc3)c3cccnc3)CC2)cc1 (stereo unspecified) | 92.1* | 62.3* | 9.7 | 2.8 | 7.2 | 40.0
CN1CCc2nc3sc(C#N)c(N)c3c(-c3cccs3)c2C1 | 8.8 | 66.6* | 7.9 | 0.5 | -7.1 | 9.3
COc1ccc(OCC(=O)N2CCN(C3CCC(c4ccccc4)CC3)CC2)cc1 (stereo unspecified) | 59.9* | 28.8 | 22.4 | -70.8 | -25.2 | 43.8
CC(C)c1ccc(N2C(=O)NC(=O)/C(=C/C=C/c3ccco3)C2=O)cc1 | 94.1* | 2.0 | / | 1.0 | -10.5 | 30.8
CCOP(=O)(OCC)C(NC(=O)C(Cl)Cl)C(Cl)(Cl)Cl (stereo unspecified) | -7.6 | -0.8 | -12.6 | 23.0 | 5.0 | -15.5
COc1cc2c3cc1Oc1cc(ccc1O)C[C@@H]1c4c(cc(OC)c(O)c4Oc4ccc(cc4)C[C@H]3N(C)CC2)CCN1C | 100.5* | 25.6 | 28.6 | -8.0 | -13.1 | 0.1
O=C(c1cc(C(=O)NCc2ccccc2)c(=O)n(Cc2ccccc2)c1)c1cc(Cl)ccc1O | 97.9* | 12.3 | 7.2 | 13.4 | -15.9 | 31.1
O=c1c2ccccc2nc(Cc2ccccc2)n1-c1ccccc1O | / | 4.5 | 4.0 | -1.2 | 15.3 | 10.3
Cc1nn(Cc2ccccc2Cl)c(Cl)c1C(=O)OCC(=O)NC(=O)NC1CCCCC1 | 52.2* | 0.4 | 19.0 | 17.9 | 3.7 | 23.6
CCN(CC)C1=NC(=[N+](CC)CC)c2ccccc21 | 99.9* | ? | 2.5 | 21.9 | -23.2 | 21.0
COc1ccc2c3c1OC1C(=O)CC[C@@]4(O)[C@@H](C2)N(C)CC[C@]314 (stereo partly specified) | / | / | 11.7 | / | / | /
Fc1ccc(CCNCc2ccc(Cl)c(Cl)c2)cc1 | -0.1 | 67.2* | 25.7 | 3.9 | -6.1 | 24.2
O=c1[nH]c(=O)n(C2CCCCCC2)c(O)c1C=NCCCN1CCOCC1 | 88.5* | 4.2 | 13.2 | -2.6 | -5.9 | 5.7
Cc1ccc(N(C)C(=O)Oc2cccc3cccnc23)cc1 | -3.6 | -19.7 | 29.0 | -2.4 | -3.3 | 11.7
C=CCn1c(O)c(C=NCCCn2ccnc2)c(=O)[nH]c1=O | / | 14.0 | 2.1 | -13.7 | -9.6 | -42.5
SMILES | Lmaj promast | T cruzi repl | NALP3 yeast inh | PolyA inhibitor | Calb FLC | NALP1 inh
O=[N+]([O-])c1cc(-c2ccc([As](=O)(O)O)cc2)ccc1[As](=O)(O)O | / | -4.9 | / | 5.4 | -5.8 | 21.0
O=C(c1ccc2c(c1)OCO2)C1CCCN(Cc2ccc(F)c(F)c2)C1 (stereo unspecified) | / | 38.8 | 34.1 | -10.6 | -32.5 | 1.5
CC(=O)N1CCCSC1=Nc1ccccc1 | 70.1* | -0.1 | -5.0 | 10.9 | -7.7 | 5.5
CCCCCSc1cc(O)c(C(CNC)C(C)C)cc1OC (stereo unspecified) | 100.5* | 18.5 | 7.9 | 34.2 | -30.0 | 28.3
O=[N+]([O-])c1ccc(C[n+]2c(-c3ccccc3)cc(-c3ccccc3)cc2-c2ccccc2)cc1 | / | 51.6 | 6.6 | -11.5 | 107.3* | /
C=CCn1c(O)c(C=NC2CCN(Cc3ccccc3)CC2)c(=O)[nH]c1=O | / | 17.5 | 19.9 | 8.0 | -11.2 | /
O=C(Cc1ccccc1)N1CCN(C2CCCC2)CC1 | -0.8 | -1.8 | 18.5 | 5.9 | -2.2 | 28.2

Compound activity (PubChem)
